Measured values from ChEMBL document CHEMBL3758101, “Synthesis and biological evaluation of fluorinated 1,5-diarylpyrrole-3-alkoxyethyl ether derivatives as selective COX-2 inhibitors endowed with anti-inflammatory activity” (Eur J Med Chem, 2016).

Assays:
Mus musculus [1] = assay: Antinociceptive activity in CD1 albino mouse model of acetic acid-induced visceral pain assessed as number of writhes at 20 mg/kg, po pretreated for 60 mins before acetic acid challenge measured after 5 mins (reference value: 32.5 +/- 2.4); assay type: functional
Rattus norvegicus [2] = assay: Antihyperalgesic effect in Sprague-Dawley rat model of monosodium iodoacetate-induced osteoarthritis assessed as withdrawal threshold at 3 mg/kg, ip administered 14 days post MIA challenge measured after 90 mins by paw pressure test (reference value: 37.8 +/- 3.1 g); assay type: functional
Procedure, shortened: (§1)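 Male Sprague–Dawley rats (200–250 g). MIA (2 mg/25 µL) was injected into the left tibiotarsal joint on day 0 under 2% isoflurane; controls received 25 µL saline. On day 14 compound or vehicle was given at time 0. Paw pressure threshold (g) was read with an analgesimeter using a blunt conical probe on the dorsal paw at 30, 60, 90 and 120 min. Mean ± s.e.m., 6 rats.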

Rattus norvegicus [3] = assay: Antihyperalgesic effect in Sprague-Dawley rat model of monosodium iodoacetate-induced osteoarthritis assessed as withdrawal threshold at 10 mg/kg, ip administered 14 days post MIA challenge measured after 30 mins by paw pressure test (reference value: 37.8 +/- 3.3 g); assay type: functional; procedure, shortened: as §1
Rattus norvegicus [4] = assay: Antiinflammatory activity in Sprague-Dawley rat model of carrageenan-induced paw edema assessed as paw volume at 3 mg/kg, po administered 2 hrs post carrageenan challenge measured after 120 mins by plethysmometry (reference value: 34.5 +/- 4.4 ml); assay type: functional
Mus musculus [5] = assay: Antinociceptive activity in po dosed CD1 albino mouse model of acetic acid-induced visceral pain assessed as number of writhes pretreated for 30 to 60 mins before acetic acid challenge measured after 5 mins; assay type: functional, organism-based

SMILES: Cc1c(CCOCCCF)cc(-c2ccc(S(C)(=O)=O)cc2)n1-c1ccc(F)cc1
- Activity (Mus musculus [1]): 16.9
- Activity (Rattus norvegicus [2]): 42.4 g
- Activity (Rattus norvegicus [3]): 50.3 g
- Activity (Rattus norvegicus [4]): 36.2 g
- Activity (Mus musculus [5]): Dose-dependent effect
